# Screens: PubChem BioAssay, several laboratories
# In the library only some 3.1% were active in any assay of this set; here they are far more common.
# Yeast life ext: compounds extending yeast replicative lifespan, primary screen, S. cerevisiae, OD615. AID 775, 2007. inhibition of the nicotinamide effect, % at 10 µM. S. cerevisiae growth with nicotinamide; deaD strain in restrictive glucose medium. 0.68% of 130,000 active;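 active means inhibition above a set limit, placed 3 SD over the median of all compounds, cut at about 26% in these data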;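 further: 0% = nicotinamide-treated wells and 100% = cells grown without nicotinamide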
#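 Assay system: engineered S. cerevisiae DeaD replicative-lifespan strain, galactose-grown log-phase cells; medium: restrictive CSMM-D dextrose medium; also added: nicotinamide, 1.5 mM, co-present with compound; schedule: 48 h compound exposure at 30 °C, humidified; detection: absorbance at 615 nm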
# Insulin prom inh: inhibitors of insulin promoter-driven GFP, primary screen, imaging, TRM-6 cells, eGFP reporter, cell count; AID 1273, 2008; reporter expression induced with tamoxifen; 0.9% of 130,000 active; inhibition, % at 2 µM;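 active means inhibition above the mean plus 3 SD, with well images judged a real hit on visual review, cut at about 60% in these data, passing the limit was not always enough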
# Yeast growth inh: growth inhibitors of yeast BB579 in restrictive medium, primary screen, yeast lifespan-shortening project, S. cerevisiae. OD615, 48 h. inhibition, % at 10 µM. 0.51% of 140,000 active. AID 804, 2007;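 active means inhibition above a set limit, 3 SD over the mean compound inhibition, cut at about 44% in these data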
#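 Detection: OD615 turbidity measurement; Material: Saccharomyces cerevisiae DeaD strain BB579, replicative lifespan model yeast; Timing: 48 h exposure, 30 °C; Doses: single 10 µM dose; Medium: CSMM-D restrictive synthetic medium containing dextrose (glucose); Controls: amphotericin B at 10 µg/mL as positive control.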
# Ins promoter up: insulin promoter activators in MIN6 cells, imaging, high-content screening, mouse beta cells | 0.3% of 190,000 active | MIN6 insulin promoter-GFP reporter; active compounds read high | z-score at 5 µM;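 active means z-score above 3 at 5 µM with at least 500 cells counted in the well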
# RAM inhibit: inhibitors of the yeast RAM network, primary screen, dse1pr::URA3 reporter, 5-FOA selection | S. cerevisiae dse1pr::URA3 reporter, 5-FOA growth OD615, 2 d; analog-sensitive cbk1-as2 kinase mutant strain | inhibition, % at 50 µM | 1.8% of 190,000 active | AID 868, 2007;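 active means inhibition above a set limit, 3 SD over mean compound inhibition, cut at about 8.4% in these data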;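 further: 0% = DMSO-only wells with no growth and 100% = 10 µM 1-NA-PP1 full growth; inhibition rescues growth on 5-FOA so higher OD means more RAM inhibition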
# RAM 5-FOA: 5-FOA growth of efflux-deficient control yeast, dose response, counter-screen for RAM network inhibitor project, S. cerevisiae, OD615 | shares compounds with RAM inhibit | S. cerevisiae efflux-deficient reporter strain, 5-FOA growth OD615, 2 days | max inhibition, % | 1,200 tested, under 10 active | AID 1305, 2008; call rule not given here;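 further: plate controls were vehicle for no effect and reference inhibitor for full effect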
# * hit, by the source's call; u = inconclusive; x = no result given.
SMILES,Yeast life ext,Insulin prom inh,Yeast growth inh,Ins promoter up,RAM inhibit,RAM 5-FOA
CCOC(=O)C1=C(c2ccccc2)N=c2s/c(=C\c3cc(OC)c(OC)c(OC)c3)c(=O)n2C1c1cccs1 (configuration not stated),-15,3,-12,-1.4,12*,4
COc1ccc(CCN(Cc2cccs2)S(=O)(=O)c2ccc(C(=O)O)cc2)cc1OC,x,x,x,-0.17,13*,2
CC1CCCC(NC(=O)COC(=O)CSc2ccc3ccccc3c2)C1C (configuration not stated),10,-38,-29,0.41,12*,3
O=C(Nc1ccc(F)cc1)c1sccc1SCc1cccc(C(F)(F)F)c1,-16,-27,-41,0.25,14*,3
COCCCNC(=S)N1CCCN(c2nc3cc(C)c(C)cc3cc2C#N)CC1,x,x,x,0.07,4,x
Cc1nn(CC(=O)NCCc2ccc(Cl)cc2Cl)c(C)c1[N+](=O)[O-],-5,x,-22,-0.68,0,x
O=[N+]([O-])c1ccc(COc2cccc(CNc3ccc(Br)cc3)c2)cc1,7,x,-38,-0.08,14*,2
COc1ccc(CNc2oc(-c3cccc4ccccc34)nc2C#N)cc1,-6,36,-31,x,15*,3
O=S(=O)(NCCc1csc(-c2ccc(C(F)(F)F)cc2)n1)c1ccc2c(c1)OCCO2,0,x,-22,-1,12*,2
CC1(C)CC(=O)C(=Cc2cn(CCC#N)nc2-c2ccc(F)cc2)C(=O)C1,7,-28,7,-0.15,0,x
C/C=C(/C)C(=O)O[C@@H]1c2c(ccc3ccc(=O)oc23)O[C@@H]1C(C)(C)OC(=O)/C(C)=C\C,7,-5,-54,-1.3,18*,5
CN(C)/C=C(/C(=O)c1ccc(Cl)cc1)n1cncn1,x,x,x,-0.61,3,x
CCOC(=O)c1ccc2c(c1)n(CC)c(/C=C/N(C)c1ccccc1)[n+]2CC,7,19,-23,u,0,x
CN(C)c1ccc(N=Nc2ccccc2C(=O)OCC(=O)NCC2CCCCC2)cc1,15,-7,-27,0.72,25*,3
Cc1nc2ccccc2cc1C(=O)O,0,-23,-19,x,0,x
O=C(c1oc2ccccc2c1CSCc1ccccc1)N1CCN(c2ncccn2)CC1,-6,0,-34,-0.21,12*,1
COc1cc(/C=C/C(=O)OCC(=O)Nc2ccccc2Sc2ccc(Cl)cc2)ccc1O,-2,7,-39,0.04,15*,4
Cn1cc(CN2CCCC(C(=O)c3cccs3)C2)c(-c2cccc(Cl)c2)n1 (configuration not stated),x,x,x,0.15,1,x
Cc1ccccc1C(C(=O)NC1CCCC1)N(C(=O)CNC(=O)c1ccco1)c1cccnc1 (configuration not stated),x,x,x,-0.13,3,x
COC(=O)C1=C(C)N(c2ccc(C)c(C)c2)/C(=C/c2ccco2)C1=O,x,x,x,x,2,x
COc1ccc(C(=O)/C=C/c2ccc(N3CCCCC3)c([N+](=O)[O-])c2)c(OC)c1,4,x,-42,0.61,17*,4
CC(=O)Nc1ccc(Nc2nc(C)c([N+](=O)[O-])c(Nc3ccc(NC(C)=O)cc3)n2)cc1,-1,x,-40,x,1,x
OCCCNc1nc(-c2ccc(Cl)cc2)nnc1-c1ccc(Br)cc1,-2,-15,-36,-1.1,1,x
COc1ccc(CNC(=O)COC(=O)CC2CCCC2)cc1,2,23,-15,0.82,1,x
Cc1cc2nnc(SCC(=O)N3CCCCCC3)n2c(N)n1,x,x,x,-0.25,1,x
COc1ccc(NC(=O)Nc2ccc3oc(C)nc3c2)cc1,x,6,x,x,1,x
COC(=O)c1ccc(CNC(=O)COC(=O)C23CC4CC(CC(C4)C2)C3)cc1,-1,47,5,-0.49,3,x
CCOC(=O)/C(=N/Nc1ccccc1)c1csc(Nc2ccccc2)n1,-21,-8,-34,x,16*,4
CCCCC1(Cc2cccc([N+](=O)[O-])c2)C(=O)N(c2ccccc2)N(c2ccccc2)C1=O,9,39,-44,-1.5,13*,5
Nc1c2nc(-c3ccccc3)[nH]c(=O)c2nc(=O)n1-c1ccccc1,x,x,x,0.16,x,x
